Test results: ChEMBL document CHEMBL2057080, “Synthesis, biological evaluation, and structure-activity relationships of a novel class of apurinic/apyrimidinic endonuclease 1 inhibitors” (J Med Chem, 2012)
≈ marks a conversion by molar mass, not a printed value. Calls of active or inactive are those of the source. The calls are words filed in the database; no cut-off is given here.

Tests used:
[1] = biological target: T1, DNA repair nuclease/redox regulator APEX1 (Homo sapiens, UniProt P27695); assay: Inhibition of human recombinant APE1 after 15 mins by fluorescence based HTS assay
T1 sequence (P27695 whole entry): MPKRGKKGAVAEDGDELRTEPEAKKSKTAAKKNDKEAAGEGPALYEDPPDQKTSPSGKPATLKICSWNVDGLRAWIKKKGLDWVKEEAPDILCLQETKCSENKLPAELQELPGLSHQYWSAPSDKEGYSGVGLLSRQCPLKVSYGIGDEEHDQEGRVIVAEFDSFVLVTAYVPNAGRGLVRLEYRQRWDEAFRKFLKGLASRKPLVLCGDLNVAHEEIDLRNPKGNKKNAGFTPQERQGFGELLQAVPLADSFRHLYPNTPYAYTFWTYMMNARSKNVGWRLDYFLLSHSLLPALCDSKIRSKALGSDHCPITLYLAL
Method in brief: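 APE1 inhibition was measured in the fluorescence-based qHTS format at up to 57 µM. IC50 is the average of three separate experiments.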

[2] = biological target: T1, DNA repair nuclease/redox regulator APEX1; assay: Inhibition of recombinant APE1 using […]-5'-AP-DNA as substrate incubated for 15 mins prior to substrate addition measured after 5 mins by PAGE analysis
[3] = biological target: T1, DNA repair nuclease/redox regulator APEX1; assay: Inhibition of APE1 in human HeLa whole cell extract using […]-5'-AP-DNA as substrate assessed as activity remaining at 100 uM incubated for 15 mins prior to substrate addition measured after 5 mins by PAGE analysis relative to control
Method in brief: (§1)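 HeLa whole cell extract (300 ng; KCl-extracted hypotonic lysate) was preincubated with inhibitor for 15 min at room temperature, at 100 µM or at 0–100 µM. Then 0.5 pmol 32P AP-DNA was added for 5 min at 37 °C. Samples were run on denaturing PAGE, and incision is reported relative to the no-inhibitor control, from three independent measurements.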

[4] = biological target: T1, DNA repair nuclease/redox regulator APEX1; assay: Competitive inhibition of recombinant APE1 using […]-5'-AP-DNA as substrate incubated for 15 mins prior to substrate addition measured after 5 mins by Lineweaver-Burk plot analysis
Method in brief: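 APE1 (~28 pM) was incubated with 0, 5, 10 or 20 µM inhibitor for 15 min at room temperature. 32P AP-DNA was added at 5–100 nM, followed by 5 min at 37 °C and denaturing PAGE. Velocities were measured, and KM and kcat came from Lineweaver–Burk plots.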

[5] = biological target: T1, DNA repair nuclease/redox regulator APEX1; assay: Competitive inhibition of recombinant APE1 using […]-5'-AP-DNA as substrate assessed as decrease in APE1-DNA complex formation incubated for 10 mins prior to substrate addition measured after 5 mins by electrophoretic mobility shift assay
Method in brief: (§2)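 APE1 (~28 nM) was preincubated without inhibitor (1% DMSO) or with 1, 3, 10, 30 or 100 µM inhibitor for 10 min on ice. Then 100 fmol (10 nM) 32P AP-DNA was added for 5 min on ice. Complexes were resolved on an 8% native gel and quantified by phosphorimager relative to control, in three independent replicates.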

[6] = biological target: T1, DNA repair nuclease/redox regulator APEX1; assay: Competitive inhibition of recombinant APE1 using […]-5'-AP-DNA as substrate assessed as decrease in APE1-DNA complex formation at 30 uM incubated for 10 mins prior to substrate addition measured after 5 mins by electrophoretic mobility shift assay; method in brief: as §2
[7] = biological target: T1, DNA repair nuclease/redox regulator APEX1; assay: Competitive inhibition of recombinant APE1 using […]-5'-AP-DNA as substrate assessed as decrease in APE1-DNA complex formation at 10 to 100 uM preincubated with substrate for 15 mins prior to enzyme addition measured after 5 mins by electrophoretic mobility shift assay
[8] = biological target: T1, DNA repair nuclease/redox regulator APEX1; assay: Inhibition of APE1 in human HeLa cells assessed as accumulation of genomic AP sites at 7.5 uM after 24 hrs by aldehyde reactive probe-based assay relative to control; format: cell-based
Method in brief: (§3)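 HeLa cells at 80% confluency were treated for 24 h at 37 °C with DMSO, 275 µM MMS, or 7.5 µM inhibitor, alone or combined with MMS. Genomic DNA (100 ng/µL) was labelled with Aldehyde Reactive Probe and AP sites were quantified, in triplicate. Significance was tested by Student's t test.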

[9] = biological target: T1, DNA repair nuclease/redox regulator APEX1; assay: Inhibition of APE1 activity in human HeLa cells assessed as fold increase in genomic AP site accumulation after 24 hrs by aldehyde reactive probe-based assay in presence of methyl methanesulfonate; format: cell-based; method in brief: as §3
[10] = system: HeLa; assay: Potentiation of methyl methanesulfonate cytotoxic activity against human HeLa cells assessed as decrease in cell viability at 5 to 10 uM after 24 hrs by CellTiterGlo assay; format: functional, cell-based
Method in brief: (§4)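 HeLa cells were seeded at 6K per well in DMEM/10% FBS and attached overnight. The medium was replaced with compound (5–30 µM) with or without MMS (0.4 mM) or TMZ (1 mM), followed by 24 h at 37 °C. Viability was read with CellTiter-Glo luminescence relative to DMSO, in duplicate. Combination values were normalized to the alkylating agent alone.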

[11] = system: HeLa; assay: Potentiation of temozolomide cytotoxic activity against human HeLa cells assessed as decrease in cell viability at 5 to 10 uM after 24 hrs by CellTiterGlo assay; format: functional, cell-based; method in brief: as §4
[12] = system: HeLa; assay: Cytotoxicity against human HeLa cells at 15 uM after 24 hrs by CellTiterGlo assay; format: functional; method in brief: as §4
[13] = system: HeLa; assay: Potentiation of methyl methanesulfonate cytotoxic activity against human HeLa cells assessed as decrease in cell viability at 1 to 2 uM incubated for 8 hrs measured after 56 hrs post compound wash-out by Hoechst 33342 staining-based assay; format: functional
[14] = system: HeLa; assay: Potentiation of temozolomide cytotoxic activity against human HeLa cells assessed as decrease in cell viability at 1 to 2 uM incubated for 8 hrs measured after 56 hrs post compound wash-out by Hoechst 33342 staining-based assay; format: functional
[15] = Aqueous kinetic solubility of the compound in PBS at pH 7.4; format: physicochemical; conditions: read-out: Kinetic_solubility
[16] = biological target: CYP2D6 (Homo sapiens, UniProt P10635); assay: Inhibition of CYP2D6 at 10 uM; format: ADME
Sequence of CYP2D6 (P10635 whole entry): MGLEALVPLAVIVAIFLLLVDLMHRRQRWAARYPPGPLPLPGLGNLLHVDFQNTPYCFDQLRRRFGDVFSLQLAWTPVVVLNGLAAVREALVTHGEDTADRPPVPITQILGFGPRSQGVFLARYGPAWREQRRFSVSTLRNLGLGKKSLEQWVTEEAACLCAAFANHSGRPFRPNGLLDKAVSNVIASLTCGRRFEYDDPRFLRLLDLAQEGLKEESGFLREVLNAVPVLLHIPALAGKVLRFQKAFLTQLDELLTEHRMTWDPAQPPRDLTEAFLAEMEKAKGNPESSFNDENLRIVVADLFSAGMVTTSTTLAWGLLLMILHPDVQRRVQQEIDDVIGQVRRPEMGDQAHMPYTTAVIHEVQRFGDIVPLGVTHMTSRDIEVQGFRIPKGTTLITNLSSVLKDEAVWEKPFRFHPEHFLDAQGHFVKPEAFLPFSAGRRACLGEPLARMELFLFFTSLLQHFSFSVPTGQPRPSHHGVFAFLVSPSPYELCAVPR

[17] = biological target: CYP3A4 (Homo sapiens, UniProt P08684); assay: Inhibition of CYP3A4 at 10 uM; format: ADME
Sequence of CYP3A4 (P08684 whole entry): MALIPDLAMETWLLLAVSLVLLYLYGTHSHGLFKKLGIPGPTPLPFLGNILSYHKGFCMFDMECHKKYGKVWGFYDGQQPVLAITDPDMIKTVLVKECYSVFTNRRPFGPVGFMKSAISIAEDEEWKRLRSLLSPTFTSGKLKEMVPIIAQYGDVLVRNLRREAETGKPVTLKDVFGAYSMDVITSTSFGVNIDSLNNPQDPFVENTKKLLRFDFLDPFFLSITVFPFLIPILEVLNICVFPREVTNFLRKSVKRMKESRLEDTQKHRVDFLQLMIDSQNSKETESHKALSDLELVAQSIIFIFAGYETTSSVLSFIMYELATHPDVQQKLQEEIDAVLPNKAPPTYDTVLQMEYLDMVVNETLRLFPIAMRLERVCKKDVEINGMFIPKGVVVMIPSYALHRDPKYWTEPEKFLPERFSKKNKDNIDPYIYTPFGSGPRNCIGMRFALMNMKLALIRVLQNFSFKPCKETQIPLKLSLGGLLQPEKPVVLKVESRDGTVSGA

[18] = system: Liver; assay: Half life in mouse liver microsomes; format: ADME, Microsome
Method in brief: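 Stability in mouse liver microsomes reported as T1/2. Done by a contract lab, and values are the average of two experiments.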

[19] = Chemical stability of the compound in PBS at pH 7.4 assessed as compound remaining after 48 hrs; format: physicochemical; conditions: buffer, pH 7.4, 48 h
Method in brief: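 The compound was held in PBS pH 7.4 and the percent remaining was measured after 48 h. Done by a contract lab, and values are the average of two experiments.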

[20] = system: Plasma; assay: Half life in mouse plasma; format: ADME, cell-free
Method in brief: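 Stability in mouse plasma reported as T1/2. Done by a contract lab, and values are the average of two experiments.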

[21] = system: Mus musculus; assay: Toxicity in CD1 mouse assessed as adverse effect at 30 mg/kg, ip after 24 hrs; format: organism-based; set-up: dose 30 mg/kg, route intraperitoneal; conditions: in vivo
Method in brief: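 Male CD1 mice, 6–8 weeks old, were given 30 mg/kg IP in PEG/Cremophor EL saline vehicle.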

[22] = system: Plasma; assay: Half life in CD1 mouse plasma at 30 mg/kg, ip; format: ADME, organism-based; set-up: dose 30 mg/kg, route intraperitoneal; conditions: in vivo
Method in brief: (§5)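 Male CD1 mice, 6–8 weeks old, n = 3, were given 30 mg/kg IP in 50% PEG 200 or PEG 400 plus 10% Cremophor EL in saline. Cardiac-puncture blood was taken at 0.25, 0.5, 1, 2, 4, 8, 12 and 24 h, with heparin plasma. Brain values were multiplied by 5, and LC/MS/MS was used. The brain/plasma ratio is the average over the 8 time points.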

[23] = system: Brain; assay: Half life in CD1 mouse brain at 30 mg/kg, ip; format: ADME, organism-based; set-up: dose 30 mg/kg, route intraperitoneal; conditions: in vivo; method in brief: as §5
[24] = system: Plasma; assay: Cmax in CD1 mouse plasma at 30 mg/kg, ip; format: ADME, organism-based; set-up: dose 30 mg/kg, route intraperitoneal; conditions: in vivo; method in brief: as §5
[25] = system: Brain; assay: Cmax in CD1 mouse brain at 30 mg/kg, ip; format: ADME, organism-based; set-up: dose 30 mg/kg, route intraperitoneal; conditions: in vivo; method in brief: as §5
[26] = system: Plasma; assay: Tmax in CD1 mouse plasma at 30 mg/kg, ip; format: ADME, organism-based; set-up: dose 30 mg/kg, route intraperitoneal; conditions: in vivo; method in brief: as §5
[27] = system: Brain; assay: Tmax in CD1 mouse brain at 30 mg/kg, ip; format: ADME, organism-based; set-up: dose 30 mg/kg, route intraperitoneal; conditions: in vivo; method in brief: as §5
[28] = biological target: T1, DNA repair nuclease/redox regulator APEX1; assay: Inhibition of APE1 in human HeLa whole cell extract using […]-5'-AP-DNA as substrate at 10 uM incubated for 15 mins prior to substrate addition measured after 5 mins by PAGE analysis; method in brief: as §1
[29] = system: HeLa; assay: Potentiation of methyl methanesulfonate cytotoxic activity against human HeLa cells assessed as decrease in cell viability at 10 to 15 uM after 24 hrs by CellTiterGlo assay; format: functional, cell-based; method in brief: as §4
[30] = system: HeLa; assay: Potentiation of temozolomide cytotoxic activity against human HeLa cells assessed as decrease in cell viability at 10 to 15 uM after 24 hrs by CellTiterGlo assay; format: functional, cell-based; method in brief: as §4
[31] = system: HeLa; assay: Cytotoxicity against human HeLa cells at 30 uM after 24 hrs by CellTiterGlo assay; format: functional; method in brief: as §4
[32] = system: HeLa; assay: Potentiation of methyl methanesulfonate cytotoxic activity against human HeLa cells assessed as decrease in cell viability at 2.5 to 5 uM incubated for 8 hrs measured after 56 hrs post compound wash-out by Hoechst 33342 staining-based assay; format: functional
[33] = system: HeLa; assay: Potentiation of temozolomide cytotoxic activity against human HeLa cells assessed as decrease in cell viability at 2.5 to 5 uM incubated for 8 hrs measured after 56 hrs post compound wash-out by Hoechst 33342 staining-based assay; format: functional
[34] = biological target: T1, DNA repair nuclease/redox regulator APEX1; assay: Inhibition of human APE1 expressed in Escherichia coli rosetta using fluorescein-dabcyl-containing oligonucleotide as substrate after 5 mins by fluorescence spectrophotometry

| IC50 [1] | Activity [3] | inhibition [4] | inhibition [5] | inhibition [6] | inhibition [7] | inhibition [8] | fold change (FC) [9] | solubility kinetic [15] | inhibition at 10 µM [16] | inhibition at 10 µM [17] | t1/2 [18] | Stability [19] | t1/2 [20] | t1/2 [22] | t1/2 [23] | Cmax [24] | Cmax [25] | Tmax [26] | SMILES | Activity [21] | further results |
| --- | --- | --- | --- | --- | --- | --- | --- | --- | --- | --- | --- | --- | --- | --- | --- | --- | --- | --- | --- | --- | --- |
| 2 µM | 0.6% | Active | Dose-dependent effect | Active | Active | Active | 3 | 20.4 µM (≈ 7.58 µg/mL) | 0% | 53% | 1.33 h | 100% | > 4.17 h | 2.1 h | 1 h | 16 µM | 217 µM | 0.25 h | CC(=O)Nc1sc2c(c1-c1nc3ccccc3s1)CCN(C(C)C)C2 | Non-toxic | IC50 [2]: 12 µM; Activity [10]: Active; Activity [11]: Active; Activity [12]: 50%; Activity [13]: Active; Activity [14]: Active; Tmax [27]: 0.25 h |
| 3.3 µM | 0.1% | Active | Dose-dependent effect | Active | Active | Active | 3 | 51.6 µM (≈ 16.3 µg/mL) | 39% | 50% | 0.13 h | 100% | 3.55 h | 5 h | 2.5 h | 36 µM | 92 µM | 0.25 h | CC(=O)Nc1sc2c(c1-c1nc3ccccc3s1)CNC2 | Non-toxic | inhibition [28]: Active; Activity [29]: Active; Activity [30]: Active; Activity [31]: 50%; Activity [32]: Active; Activity [33]: Active; Tmax [27]: 0.25 h |
| 32 µM | – | – | – | – | – | – | – | – | – | – | – | – | – | – | – | – | – | – | Cc1cc(C)c2c(N)c3cccc(C)c3nc2n1 | – | IC50 [34]: 32 µM |
